Assay [1] deals with Vero. The experiment in a line: In vitro antiviral activity against Parainfluenza 3 (C243 strain)cell line in Vero cells. The class given is functional, Chlorocebus sabaeus.
The next assay relates to L1210. The assay can be described thus: Inhibitory concentration of compound that inhibits tumor cell growth by 50% in Murine leukemia (L1210) cell line. The class given is functional. The settings on record: Mus musculus, read-out: ID50 (the source's name). The essentials: (§1)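 Incubation was 3 days for L1210 and WI-L2 and 5 days for LoVo/L. MTT was added for 2 to 5 h and formazan was read by absorbance. ID50 is the concentration giving 50% of untreated control growth.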

The species entered for assay [2] is Homo sapiens. The experiment in a line: Effect on de novo purine biosynthesis when [14C]-formate was incorporated to WI-L2 media at 2.5 uM with pre-incubation time of 8 h. The class given is functional. In a few lines:
(§2)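 WI-L2 cells (or adenosine kinase-deficient mutant) kept in log phase in RPMI 1640 with 5% dialyzed FBS, 20 mM NaHEPES pH 7.5, 2 mM glutamine; preincubated with drug at 37 °C, then labeled with [14C]formate. De novo purine synthesis read as [14C]formate incorporation into cellular (hot acid-soluble) and excreted purines, scored as inhibition.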

A further assay deals with WIL2. The assay can be described thus: Inhibitory concentration of compound that inhibits tumor cell growth by 50% in Human B-lymphoblast (WI-L) cell line. The class given is functional. The settings on record: read-out: ID50 (the source's name). In a few lines: as §1
The test system of another assay is HeLa. The experiment in a line: In vitro antiviral activity against Vaccinia virus (Elstree strain) cell line in HeLa cells. The class given is functional, Homo sapiens.
Assay [3] is described as follows: Effect on de novo purine biosynthesis when [14C]formate was incorporated to WI-L2 cells at 2.5 uM with preincubation time of 8 h. The class given is functional, Homo sapiens. In a few lines: as §2
Assay [4] is described as follows: Effect on de novo purine biosynthesis when [14C]-formate was incorporated to WI-L2 cells at 25 uM with preincubation time of 4 h. The class given is functional, Homo sapiens. In a few lines: as §2
Another assay concerns LoVo. The experiment in a line: Inhibitory concentration of compound that inhibits tumor cell growth by 50% in Human colon carcinoma (LoVo/L) cell line. The class given is functional. The settings on record: read-out: ID50 (the source's name). In a few lines:
as §1

The species named for assay [5] is Homo sapiens. The experiment in a line: Effect on de novo purine biosynthesis when [14C]-formate was incorporated to WI-L2 media at 0.25 uM with pre-incubation time of 8 h. The class given is functional. In a few lines:
as §2

Assay [6] is described as follows: Effect on de novo purine biosynthesis when [14C]formate was incorporated to WI-L2 cells at 0.25 uM with preincubation time of 8 h. The class given is functional, Homo sapiens. In a few lines: as §2
Assay [7] relates to Vero. The experiment in a line: In vitro antiviral activity against herpes simplex virus type 2 (MS strain) cell line in Vero cells. The class given is functional, Chlorocebus sabaeus.
Assay [8] is described as follows: Effect on de novo purine biosynthesis when [14C]formate was incorporated to WI-L2 cells at 50 uM with preincubation time of 8 h. The class given is functional, Homo sapiens. In a few lines: (§3)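 Cells were preincubated with drug at 37 °C, then labelled with [14C]formate. De novo purine synthesis was read as label incorporated into cellular and excreted purines (hot acid-soluble fraction).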

The species named for assay [9] is Homo sapiens. The assay can be described thus: Effect on de novo purine biosynthesis when [14C]formate was incorporated to WI-L2 media at 50 uM with preincubation time of 8 h. The class given is functional. In a few lines: (§4)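 WI-L2 cells preincubated with drug at 37 °C before [14C]formate labeling. Read-out: [14C]formate incorporation into cellular and excreted purines (hot acid-soluble fraction). Cells grown in RPMI 1640 with 5% dialyzed fetal bovine serum, 20 mM NaHEPES pH 7.5, 2 mM glutamine, and kept in log phase between 0.5 and 12×10^5 cells/mL.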

Assay [10] is filed under the species Homo sapiens. The assay can be described thus: Effect on de novo purine biosynthesis when [14C]-formate was incorporated into WI-L2 media at 50 uM with pre-incubation time of 8 h. The class given is functional. The essentials:
as §4

A short description of assay [11]: Effect on de novo purine biosynthesis when [14C]-formate was incorporated into WI-L2 cells at 50 uM with pre-incubation time of 8 h. The class given is functional, Homo sapiens. The essentials: as §3
Assay [12] is filed under the species Homo sapiens. The experiment in a line: Effect on de novo purine biosynthesis when [14C]formate was incorporated to WI-L2 media at 0.25 uM with preincubation time of 8 h. The class given is functional. In a few lines:
as §2

For assay [13], the system named is Vero. The experiment in a line: In vitro antiviral activity against Parainfluenza 3 (C243 strain) cell line in Vero cells. The class given is functional, Chlorocebus sabaeus.
The species named for assay [14] is Homo sapiens. The assay can be described thus: Effect on de novo purine biosynthesis when [14C]formate was incorporated to WI-L2 media at 2.5 uM with preincubation time of 8 h. The class given is functional. The essentials:
as §2

Assay [15] is described as follows: Effect on de novo purine biosynthesis when [14C]formate was incorporated to fraction WI-L2 cells at 25 uM with preincubation time of 4 h. The class given is functional, Homo sapiens. The essentials:
as §2

The structures appear in SMILES notation.

As for `COc1ncnc2c(N[C@@H]3O[C@H](CO)[C@@H](O)[C@H]3O)ncnc12`, the Virus rating with Vero [1] was 0.7; in the assay on HeLa, 1; in the assay with Vero [7], 0.2. The IC50 was 40 nM in the assay with L1210, 60 nM in the assay with WIL2 and 280 nM with LoVo. Moreover, the Control in the assay filed under Homo sapiens [2] was found to be 41.8%; in assay [3], 2.7%; in [4], 4.3%; in the assay filed under Homo sapiens [5] it was 63%; in assay [6], 41.9%.
With `OC[C@H]1OC(Nc2ncnc3c(O)ncnc23)[C@H](O)[C@@H]1O` (some centres not stated), the Control is 98.2% in assay [8] and 106% in the assay filed under Homo sapiens [9].
For the molecule `Nc1ncnc2c(NC3O[C@H](CO)[C@@H](O)[C@H]3O)nc(Cl)nc12` (some centres not stated), the Control in the assay filed under Homo sapiens [10] was 43.4%; in assay [11] it was 16.4%.
For the molecule `CN(C)c1ncnc2c(NC3O[C@H](CO)[C@@H](O)[C@H]3O)ncnc12` (some centres not stated), the Control in assay [8] is 50.7%; in the assay listed under Homo sapiens [9], 85.8%.
In the case of `Nc1nc(NC2O[C@H](CO)[C@@H](O)[C@H]2O)c2ncnc(N)c2n1` (some centres not stated), the Control is 91.2% in assay [3] and 89.8% in the assay listed under Homo sapiens [12].
Consider `Nc1ncnc2c(N[C@@H]3O[C@H](CO)[C@@H](O)[C@H]3O)ncnc12`, for which the figures for the IC50 in the assay on L1210, in the assay with WIL2 and in the assay on LoVo were 800 nM, 200 nM and 7000 nM, respectively. For the same molecule, the Virus rating is reported as 0.7 in the assay on Vero [13], 1.3 in the assay on HeLa and 0.8 with Vero [7]. The Control in assay [3] is 29.9%; in assay [6], 79.5%; in the assay listed under Homo sapiens [12] it was 71.9%; in the assay listed under Homo sapiens [14] it was 54.6%.
Turning to `COc1ncnc2c(N[C@H]3O[C@H](CO)[C@@H](O)[C@H]3O)ncnc12`, the Virus rating in the assay with Vero [1] is recorded as 0.7; in the assay with HeLa it was 0.9; with Vero [7], 0.1. Also, the Control in assay [15] was found to be 98.2%. Besides, the IC50 in the assay on L1210 is 2900 nM; with WIL2 it was 2500 nM; in the assay with LoVo, 18700 nM.
For `Nc1ncnc2c(N[C@H]3O[C@H](CO)[C@@H](O)[C@H]3O)ncnc12`, the Virus rating is reported as 1.4 in the assay with Vero [1], 1 with HeLa and 0.2 in the assay on Vero [7]. In addition, the results for the IC50 in the assay on L1210, with WIL2 and with LoVo were 380 nM, 250 nM and 1000 nM, respectively.

Source of the values: ChEMBL document CHEMBL1124422, “Antitumor and antiviral activity of synthetic alpha- and beta-ribonucleosides of certain substituted pyrimido[5,4-d]pyrimidines: a new synthetic strategy for exocyclic aminonucleosides” (1989).
